Results published in ChEMBL document CHEMBL1158631, “Discovery of novel 1-phenyl-cycloalkane carbamides as potent and selective influenza fusion inhibitors” (Bioorg Med Chem Lett, 2010).

Assays:
[1] = Antiviral activity against Influenza A virus (A/Weiss/43 (H1N1)) infected in MDCK cells assessed as inhibition of virus-induced cytopathic effect; assay type: functional, organism-based, Influenza A virus (A/Weiss/1943(H1N1))
How it was run: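 MDCK cells infected with influenza A/Weiss/43 (H1N1). Compounds were titrated at multiple doses after a primary single-dose screen. The read-out was protection from viral cytopathic effect, and EC50 is the concentration inhibiting 50% of cytopathic effect. Values are means of triplicate or of at least duplicate experiments.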

[2] = Cytotoxicity against MDCK cells; assay type: cell-based, Canis lupus familiaris; conditions: dog
How it was run: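 Uninfected MDCK cells were exposed to compounds. CC50 is the concentration inhibiting 50% of MDCK cell growth relative to control.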

[3] = Toxicity assessed as haemolysis in chicken RBC; assay type: cell-based, Gallus gallus, Erythrocyte
[4] = Gallus gallus, Erythrocyte, read-out: IC50

| SMILES | EC50 [1] | CC50 [2] | IC50 [3, 4] | IC50 ([3]; erythrocyte) |
| --- | --- | --- | --- | --- |
| COC(=O)[C@@]1(C)CCC[C@]2(C)c3cc(OC)ccc3C(=O)C[C@@H]12 | 0.89 µM | 67 µM | 3.2 µM |  |
| CN(C(=O)C1(c2ccccc2)CCCC1)c1cccc(C#N)c1 | 0.73 µM | 56 µM |  |  |
| CN(C(=O)C1(c2ccccc2)CCCC1)c1cccnc1 | 16.4 µM | > 100 µM |  |  |
| CN(C(=O)C1(c2ccc(Cl)cc2)CCC1)c1ccccc1 | 0.27 µM | 24 µM |  |  |
| CN(C(=O)C1(c2ccc(Cl)cc2)CCCCC1)c1ccccc1 | > 10 µM | 7.4 µM |  |  |
| CN(C(=O)C1(c2ccc(Cl)cc2)CCCC1)c1ccccc1 | 0.19 µM | 21 µM |  |  |
| CN(C(=O)C1(c2ccccc2)CCCC1)c1cccc(Cl)c1 | 0.46 µM | 17 µM |  |  |
| CN(C(=O)C1(c2ccccc2)CCCC1)C1CCCCC1 | 0.45 µM | 21 µM |  |  |
| CN(C(=O)C1(c2ccccc2)CCCC1)c1ccc(C#N)cc1 | 0.098 µM | > 100 µM |  |  |
| COc1ccc(C2(C(=O)N(C)c3ccccc3)CCCC2)cc1 | 0.75 µM | 69 µM |  |  |
| CN(C(=O)C1(c2ccccc2)CCCC1)c1ccc(C(F)(F)F)cc1 | 2.12 µM | 21 µM |  |  |
| O=C(N1CCCc2ccccc21)C1(c2ccccc2)CCCC1 | > 100 µM | 24 µM |  |  |
| O=C(Nc1ccccc1)C1(c2ccccc2)CCCC1 | > 100 µM | > 100 µM |  |  |
| CN(C(=O)C1(c2ccccc2)CCCC1)c1ccccc1 | 0.24 µM | 52 µM |  |  |
| CCN(C(=O)C1(c2ccccc2)CCCC1)c1ccccc1 | 0.26 µM | 56 µM |  |  |
| O=C(N(CCO)c1ccccc1)C1(c2ccccc2)CCCC1 | 0.58 µM | 79 µM |  |  |
| CN(C(=O)C1(c2cccc(C(F)(F)F)c2)CCCC1)c1ccccc1 | 2.26 µM | 20 µM |  |  |
| CN(C(=O)C1(c2ccccc2)CCCC1)c1ccc(Cl)cc1 | 0.08 µM | 20 µM |  |  |
| CN(C(=O)C1(c2ccc(Cl)cc2)CC1)c1ccccc1 | 1.86 µM | 49 µM |  |  |
| O=C(N1CCCCC1)C1(c2ccccc2)CCCC1 | 2.1 µM | > 100 µM | 2.2 µM |  |
| O=C(N1CCOCC1)C1(c2ccccc2)CCCC1 | 27.9 µM | > 100 µM |  | Not Active |
| CN(C(=O)C1(c2ccccc2)CCCC1)c1ccccc1Cl | 0.18 µM | 23 µM |  |  |
| CC1(C)C[C@H](O)C[C@](C)(CNC(=O)c2cc(Cl)ccc2O)C1 | 0.06 µM | > 50 µM | 0.53 µM |  |
